# Source: ChEMBL document CHEMBL1128402, “Irreversible inhibitors of nicotinic acetylcholine receptors: isolation and structural characterization of the biologically active solvolysis products of bipinnatin-A and bipinnatin-C” (J Med Chem, 1995)
# How the values were obtained:
# [1] = Rate of acetate production by the compound was determined; type: ADME
# Summary of the method: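 Toxin at 100 μM in 25 mM sodium phosphate, pH 7.4, 1% DMSO, at 22–24 °C for up to 8 h. Acetic acid was then measured with a coupled enzyme assay (NAD to NADH, A340 every 5 s for 5 min, initial rate by linear regression, calibrated with 25–200 μM acetate standards). Percent of maximum fit to a single-exponential growth function; mean ± SEM of 3–9 experiments.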
# [2] = Rate constant of solvolysis for the compound was determined; type: ADME
# Summary of the method: (§1)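 Toxin at 100 μM (diluted from 10 mM DMSO stock) in 25 mM sodium phosphate, pH 7.4, 1% DMSO, at 22–24 °C for various times. Fit by nonlinear regression to a single-exponential decay; mean ± SEM of 3–9 independent experiments.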
# [3] = Half-life was determined; type: ADME; summary of the method: as §1
# [4] = Apparent first-order rate of solvolysis for the bipinnatin-A(A4) was determined; type: ADME
# [5] = Half-life of the bipinnatin-A(A4) was determined; type: ADME
# BC3H-1 [6] = test: Irreversible inhibition of [1251]alpha-bungarotoxin binding to Nicotinic acetylcholine receptor (neuronal and muscle) by bipinnatin-A on intact BC3H-1 cell lines; type: cell-based; conditions: dose or concentration not given here
# Summary of the method: (§2)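 Each toxin was preincubated 0–8 h in pH 7.4 phosphate buffer, then its HPLC-isolated peak was dissolved in Hepes/KCl assay buffer pH 7.4 with 1% DMSO. BC3H-1 cells were equilibrated 20 min at 22–24 °C, given the toxin for 1 h, washed, then given saturating [125I]-α-bungarotoxin (15–20 nM) for 1 h. Bound label was gamma-counted, nonspecific binding defined with 100 nM α-bungarotoxin, run in triplicate.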
# BC3H-1 [7] = test: Irreversible inhibition of [1251]alpha-bungarotoxin binding to Nicotinic acetylcholine receptor (neuronal and muscle) by bipinnatin-A(A4) on intact BC3H-1 cell lines; type: cell-based; conditions: dose or concentration not given here; summary of the method: as §2
# BC3H-1 [8] = test: Irreversible inhibition rate of [1251]alpha-bungarotoxin binding to Nicotinic acetylcholine receptor (neuronal and muscle) by bipinnatin-A on intact BC3H-1 cell lines; type: cell-based
# Summary of the method: (§3)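 Toxin diluted to 100 µM in assay buffer with 1% DMSO was added straight onto BC3H-1 cells. At set times it was removed and remaining receptors were measured with saturating [125I]-α-bungarotoxin. The log of specific binding relative to time zero was plotted against time. Rates came from nonlinear regression, double-exponential where applicable, from at least two independent experiments.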
# BC3H-1 [9] = test: Irreversible inhibition rate of [1251]alpha-bungarotoxin binding to Nicotinic acetylcholine receptor (neuronal and muscle) by bipinnatin-A(A4) on intact BC3H-1 cell lines; type: cell-based; summary of the method: as §3
# [10] = Amount acetic acid produced by the compound; type: ADME
# [11] = Amount of acetic acid produced by the compound; type: ADME
Compound,Activity [1],Ksolv [2],T1/2 [3],half-life [3],Activity [4],half-life [5],inhibition (BC3H-1 [6]),inhibition (BC3H-1 [7]),inhibition (BC3H-1 [8]),inhibition (BC3H-1 [9]),Acid hydrolysis [10],Activity [11]
CC(=O)OC1C2=C(C)C=C(O2)[C@@H]2O[C@@]2(C)CC2OC(=O)[C@@]3(O[C@H]23)C(OC(C)=O)C[C@@H]1C1(C)CO1 (some centres not stated),0.589 h⁻¹,0.596 h⁻¹,1.24 h,1.17 h,,,,,,,,
C=C(C=O)[C@H]1CC(OC(C)=O)[C@@]23O[C@@H]2C(C[C@]2(C)O[C@H]2C2=CC(C)=C(O2)C1OC(C)=O)OC3=O (some centres not stated),0.735 h⁻¹,0.719 h⁻¹,0.97 h,0.97 h,,,,,,,,
C=C(C(=O)OC)[C@H]1CC(OC(C)=O)[C@@]23O[C@@H]2C(C[C@]2(C)O[C@H]2C2=CC(C)=C(O2)C1OC(C)=O)OC3=O (some centres not stated),0.67 h⁻¹,0.638 h⁻¹,1.04 h,1.08 h,0.399 h⁻¹,1.74 h,41.5%,57.5%,0.29 min⁻¹,0.033 min⁻¹,,
CC(=O)OCC[N+](C)(C)C [ACETYLCHOLINE],,,,,,,,,,,0.22 mol/mol,
C=C(C)[C@@H]1CC2=C(C=O)C=C(O2)[C@@H]2O[C@@]2(C)C[C@H]2OC(=O)[C@@]3(O[C@H]23)[C@@H](OC(C)=O)C1 [LOPHOTOXIN],,0.017 h⁻¹,,40 h,,,,,,,,0.17 M⁻¹
